# Measured values gathered from unrelated publications.
# Compare with care: the assays were run in different laboratories.
# Target: Voltage-gated inwardly rectifying potassium channel KCNH2 (KCNH2, Homo sapiens, UniProt Q12809)
Structure (SMILES),read-out,mode,technique,cells,tested at,endpoint,result
CNC(=O)[C@@]12C[C@@H]1[C@@H](n1cnc3c(NCCc4ccc(O)c(OC)c4)nc(C#Cc4ccc(Br)s4)nc31)[C@H](O)[C@@H]2O,ion current,inhibitor,,,10 µM,inhibition,> 50%
CCN(Cc1ccccc1C(F)(F)F)C(=O)C1CCN(S(=O)(=O)c2ccc3[nH]ncc3c2)CC1,ligand displacement,,radioligand,,10 µM,inhibition,18%
COc1ncc(C)c(-c2ccc3c(c2)[nH]c(=O)c2cnn([C@H]4CCOC4)c23)c1C,ion current,inhibitor,,,,IC50,4 µM
CCN(CC)CCNC(=O)C1CCN(c2ccc3nnc(-c4cccc(C)c4)n3n2)CC1,ion current,inhibitor,patch clamp,HEK293,10 µM,inhibition,58%
CCc1cc(O)ccc1-c1ccc2c(-c3nc4c([nH]3)CN(C(C)C)[C@H](C(=O)N3CC(N(C)C)C3)C4)n[nH]c2c1,ion current,inhibitor,,,13 µM,inhibition,< 5%
Cc1nc2cnc(N)c(C#Cc3cncc(C(=O)Nc4ccc(CN5CCN(C)CC5)c(C(F)(F)F)c4)c3)c2nc1C,ion current,inhibitor,,,,IC50,2.4 µM
Ic1cccc2cnccc12,ligand displacement,,radioligand,,10 µM,inhibition,31%
O=C(Cc1ccc(F)c(C(F)F)c1)N1CCN(c2ccc3nncn3n2)CC1,ligand displacement,,radioligand,,30 µM,inhibition,38%
CNC(=O)[C@@]12C[C@@H]1[C@@H](n1cnc3c(NCCc4ccc(OC)c(OC)c4)nc(C#Cc4ccc(Cl)s4)nc31)[C@H](O)[C@@H]2O,ion current,inhibitor,,,10 µM,inhibition,> 50%
O=C(Cc1ccc(F)c(CF)c1)N1CCN(c2ccc3nncn3n2)CC1,ligand displacement,,radioligand,,30 µM,inhibition,23%
N=c1n(CCN2CCCCC2)c2ccccc2n1CC(O)c1cccc(Br)c1 (centres unmarked),ion current,inhibitor,patch clamp,HEK293,10 µM,inhibition,99%
